From ChEMBL document CHEMBL1142103, “Bioactive lignans from Peperomia heyneana” (J Nat Prod, 2007)

Tests used:
[1] = tested on: Human immunodeficiency virus 1; experiment: Antiviral activity against on HIV1 3b infected C8166 cells assessed as syncytial cell formation after 3 days; format: functional, organism-based; settings: Human immunodeficiency virus 1, 3b, C8166, 72 h
Procedure, shortened: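 C8166 cells (8 × 10^5/mL) seeded with serial concentrations of compound, then infected with HIV-1 IIIB at 1300 TCID50/well; 3 days at 37 °C, 5% CO2. Syncytia (multinucleated giant cells) counted per well under inverted microscope; percent inhibition of syncytium formation versus untreated infected controls gives EC50.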

[2] = Cytotoxicity against C8166 cells by MTT method; format: cell-based; settings: human
Procedure, shortened: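 Uninfected C8166 cells (4 × 10^5/mL) exposed to graded compound concentrations for 72 h at 37 °C, 5% CO2. Supernatant removed, MTT (5 mg/mL stock in PBS) added for 4 h, formazan dissolved in 50% DMF–20% SDS, absorbance read at 595/630 nm. CC50 (50% loss of viable cells) taken from dose-response curve.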

[3] = Selectivity index, ratio of CC50 for C8166 cells to IC50 for HIV1 infected C8166 cells; format: functional
Procedure, shortened: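 Therapeutic index computed as CC50 (MTT viability of uninfected C8166, 72 h) divided by EC50 (inhibition of HIV-1 IIIB syncytium formation in C8166, 3 days), both run in parallel.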

SMILES | EC50 [1] [µM] | CC50 [2] [µM] | Ratio CC50/EC50 [3]
COc1cc(C(c2cc(OC)c(OC)c(OC)c2)C2COC(=O)C2C)cc(O)c1OC (stereo not drawn) | 27.3 | 140 | 5.1
Cc1cn([C@H]2C[C@H](N=[N+]=[N-])[C@@H](CO)O2)c(=O)[nH]c1=O [ZIDOVUDINE] | 0.017 | 4550 | > 100000
COc1cc([C@H]2O[C@H](c3cc(OC)c4c(c3)OCO4)[C@@H](COC(C)=O)[C@@H]2CO)cc(OC)c1O | 49.8 | 229 | 4.6
COc1cc(C(c2cc(OC)c(OC)c(OC)c2)[C@@H]2COC(=O)[C@H]2C)cc(OC)c1OC [PEPEROMIN C] | 42.6 | 192 | 4.5
COc1cc(C(c2cc(OC)c3c(c2)OCO3)[C@@H]2COC(=O)[C@H]2C)cc2c1OCO2 [PEPEROMIN A] | 5.3 | 43.2 | 8.2
COc1cc([C@@H](c2cc(OC)c3c(c2)OCO3)[C@@H]2COC(=O)[C@H]2C)cc(OC)c1OC [PEPEROMIN B] | 5.4 | 49.1 | 9.1
